One assay relates to A549. The assay can be described thus: Cytotoxicity against human A549 cells assessed as cell growth inhibition after 3 days by MTT assay. It is filed as functional, cell-based. The conditions noted are these: A549, 72 h. The method, boiled down:
(§1)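 Cells grown in RPMI-1640 with 10% FBS, penicillin 100 U/mL and streptomycin, 37 °C, 5% CO2. Exponential-phase cells seeded at 5 × 10⁴–1 × 10⁵ cells/mL, grown overnight, then treated with DMSO-predissolved compounds for 3 days. Medium replaced by MTT for 4 h at 37 °C; formazan dissolved in SDS/DMF/water/acetic acid buffer (pH 4.7); absorbance read at 570 nm. At least three independent experiments.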
(In general: Tetrazolium assays rely on reduction of a dye to a coloured formazan, in cell work by metabolically active cells.)

Assay [1] concerns HCT-116. The assay can be described thus: Cytotoxicity against human HCT116 cells assessed as cell growth inhibition after 3 days by MTT assay. To be noted: HCT-116, 72 h. It is filed as functional, cell-based. An outline of the steps: as §1
In a further assay the test system is HepG2. The assay can be described thus: Cytotoxicity against human HepG2 cells assessed as cell growth inhibition after 3 days by MTT assay. In kind it is functional, cell-based. To be noted: HepG2, 72 h. The method, boiled down:
as §1

In assay [2] the target is DNA topoisomerase 2-alpha (Homo sapiens) (UniProt P11388). The assay can be described thus: Inhibition human topoisomerase 2 kDNA decatenation activity at 200 uM.
Assay [3] concerns HCT-116. Nature of the assay: Cell cycle arrest in human HCT116 cells assessed as accumulation at S phase at 2.5 uM after 24 hrs using propidium iodide by fluorescence flow cytometry. In kind it is functional. The method, boiled down:
(§2)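 HCT-116 cells incubated 24 h with test agent at […], stained with propidium iodide; DNA content analysed by fluorescence flow cytometry to give percentage of cells per cell-cycle phase. Values are means of at least three independent experiments.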

Assay [4] deals with HCT-116. The assay can be described thus: Cell cycle arrest in human HCT116 cells assessed as accumulation at S phase at 5 uM after 24 hrs using propidium iodide by fluorescence flow cytometry. It is filed as functional. The method, boiled down: as §2
The subject of assay [5] is HCT-116. Nature of the assay: Cell cycle arrest in human HCT116 cells assessed as accumulation at sub G1 phase at 10 uM after 24 hrs using propidium iodide by fluorescence flow cytometry. It is filed as functional. The method, boiled down: as §2
In general terms: In flow cytometry, cells or beads pass a laser one at a time.

In assay [6] the test system is HCT-116. Nature of the assay: Cell cycle arrest in human HCT116 cells assessed as accumulation at G1 phase at 2.5 uM after 24 hrs using propidium iodide by fluorescence flow cytometry. In kind it is functional. An outline of the steps: as §2
Assay [7] has as its system HCT-116. Nature of the assay: Cell cycle arrest in human HCT116 cells assessed as accumulation at G1 phase at 10 uM after 24 hrs using propidium iodide by fluorescence flow cytometry. It is filed as functional. The method, boiled down:
as §2

The test system of assay [8] is HCT-116. Nature of the assay: Cell cycle arrest in human HCT116 cells assessed as accumulation at sub G1 phase at 5 uM after 24 hrs using propidium iodide by fluorescence flow cytometry. In kind it is functional. The method, boiled down: as §2
The test system of assay [9] is HCT-116. The assay can be described thus: Cell cycle arrest in human HCT116 cells assessed as accumulation at G1 phase at 1.25 uM after 24 hrs using propidium iodide by fluorescence flow cytometry. In kind it is functional. The method, boiled down: as §2
The subject of assay [10] is HCT-116. The assay can be described thus: Cell cycle arrest in human HCT116 cells assessed as accumulation at G1 phase at 5 uM after 24 hrs using propidium iodide by fluorescence flow cytometry. In kind it is functional. An outline of the steps:
as §2

Assay [11] relates to HCT-116. Nature of the assay: Cell cycle arrest in human HCT116 cells assessed as accumulation at G2/M phase at 1.25 uM after 24 hrs using propidium iodide by fluorescence flow cytometry. In kind it is functional. The method, boiled down: as §2
Assay [12] concerns HCT-116. The assay can be described thus: Cell cycle arrest in human HCT116 cells assessed as accumulation at G2/M phase at 5 uM after 24 hrs using propidium iodide by fluorescence flow cytometry. In kind it is functional. An outline of the steps:
as §2

Assay [13] has as its system HCT-116. The assay can be described thus: Cell cycle arrest in human HCT116 cells assessed as accumulation at sub G1 phase at 1.25 uM after 24 hrs using propidium iodide by fluorescence flow cytometry. In kind it is functional. The method, boiled down: as §2
For assay [14], the system named is HCT-116. The assay can be described thus: Cell cycle arrest in human HCT116 cells assessed as accumulation at G2/M phase at 10 uM after 24 hrs using propidium iodide by fluorescence flow cytometry. It is filed as functional. The method, boiled down:
as §2

In assay [15] the test system is HCT-116. Nature of the assay: Cell cycle arrest in human HCT116 cells assessed as accumulation at S phase at 1.25 uM after 24 hrs using propidium iodide by fluorescence flow cytometry. In kind it is functional. The method, boiled down: as §2
In assay [16] the test system is HCT-116. Nature of the assay: Cell cycle arrest in human HCT116 cells assessed as accumulation at S phase at 10 uM after 24 hrs using propidium iodide by fluorescence flow cytometry. It is filed as functional. The method, boiled down: as §2
Assay [17] has as its system HCT-116. The assay can be described thus: Cell cycle arrest in human HCT116 cells assessed as accumulation at sub G1 phase at 2.5 uM after 24 hrs using propidium iodide by fluorescence flow cytometry. It is filed as functional. The method, boiled down: as §2
Assay [18] has as its system HCT-116. Nature of the assay: Cell cycle arrest in human HCT116 cells assessed as accumulation at G2/M phase at 2.5 uM after 24 hrs using propidium iodide by fluorescence flow cytometry. It is filed as functional. An outline of the steps:
as §2

The source made the active and inactive calls. The rule behind the calls is not given here.

Chain of DNA topoisomerase 2-alpha (Homo sapiens) (P11388 whole entry): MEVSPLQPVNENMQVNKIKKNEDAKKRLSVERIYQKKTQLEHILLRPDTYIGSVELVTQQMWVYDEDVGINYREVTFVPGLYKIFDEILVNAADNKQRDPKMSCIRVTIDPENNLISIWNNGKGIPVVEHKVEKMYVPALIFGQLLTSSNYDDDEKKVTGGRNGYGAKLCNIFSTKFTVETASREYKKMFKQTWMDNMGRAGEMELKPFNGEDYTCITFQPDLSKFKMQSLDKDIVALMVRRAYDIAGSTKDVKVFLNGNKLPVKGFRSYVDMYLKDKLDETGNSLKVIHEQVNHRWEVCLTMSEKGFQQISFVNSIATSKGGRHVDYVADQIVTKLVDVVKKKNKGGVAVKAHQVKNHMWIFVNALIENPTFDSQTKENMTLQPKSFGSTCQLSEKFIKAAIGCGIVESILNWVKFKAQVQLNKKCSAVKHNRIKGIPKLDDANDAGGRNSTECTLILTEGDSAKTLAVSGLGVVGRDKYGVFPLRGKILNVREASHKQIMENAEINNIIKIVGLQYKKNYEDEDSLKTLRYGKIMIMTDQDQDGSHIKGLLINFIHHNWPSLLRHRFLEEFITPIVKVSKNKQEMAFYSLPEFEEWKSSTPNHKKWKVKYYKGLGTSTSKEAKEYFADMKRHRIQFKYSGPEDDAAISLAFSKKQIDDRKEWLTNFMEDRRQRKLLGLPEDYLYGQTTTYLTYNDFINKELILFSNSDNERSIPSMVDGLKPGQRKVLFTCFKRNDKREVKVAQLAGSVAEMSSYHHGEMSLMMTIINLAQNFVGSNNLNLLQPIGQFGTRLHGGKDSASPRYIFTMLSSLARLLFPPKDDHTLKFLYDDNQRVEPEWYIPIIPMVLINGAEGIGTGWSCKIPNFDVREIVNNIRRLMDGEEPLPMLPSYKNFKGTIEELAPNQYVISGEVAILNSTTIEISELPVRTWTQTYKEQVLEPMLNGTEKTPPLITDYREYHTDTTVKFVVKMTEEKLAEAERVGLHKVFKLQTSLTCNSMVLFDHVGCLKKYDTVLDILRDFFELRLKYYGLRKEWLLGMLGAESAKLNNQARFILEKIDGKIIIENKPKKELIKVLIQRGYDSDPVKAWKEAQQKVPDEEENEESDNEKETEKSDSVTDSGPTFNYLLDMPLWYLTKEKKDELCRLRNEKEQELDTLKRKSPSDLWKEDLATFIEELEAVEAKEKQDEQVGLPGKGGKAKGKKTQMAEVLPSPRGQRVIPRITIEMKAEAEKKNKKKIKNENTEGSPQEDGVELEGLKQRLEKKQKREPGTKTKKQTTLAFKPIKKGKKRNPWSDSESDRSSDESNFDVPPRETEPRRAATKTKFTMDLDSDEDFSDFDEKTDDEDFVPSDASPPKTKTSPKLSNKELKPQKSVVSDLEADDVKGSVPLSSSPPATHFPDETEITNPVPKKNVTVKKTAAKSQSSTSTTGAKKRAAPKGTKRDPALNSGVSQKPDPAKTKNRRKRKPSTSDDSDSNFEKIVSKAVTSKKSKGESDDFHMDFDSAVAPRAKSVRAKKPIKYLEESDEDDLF

On to `COc1cc([C@@H]2c3cc4c(cc3[C@@H](NC(=S)NC(=O)c3ccccc3C)[C@H]3COC(=O)[C@H]23)OCO4)cc(OC)c1O`, for which the IC50 in the assay on A549 stood at 12.2 µM; with HCT-116 [1], 4.7 µM; with HepG2, 5.2 µM.

On to `COc1cc([C@@H]2c3cc4c(cc3[C@@H](NC(=S)NC(=O)c3ccc(F)cc3)[C@H]3COC(=O)[C@H]23)OCO4)cc(OC)c1O`, for which the values for the IC50 in the assay on A549, in the assay with HCT-116 [1] and in the assay on HepG2 were 10.8 µM, 6.8 µM and 8.3 µM, respectively.

Consider `COc1cc([C@@H]2c3cc4c(cc3[C@@H](NC(=S)NC(=O)c3ccc(Cl)cc3)[C@H]3COC(=O)[C@H]23)OCO4)cc(OC)c1O`, for which the IC50 with A549 stood at 11.5 µM; with HCT-116 [1], 7.2 µM; with HepG2, 7.6 µM.

`COc1cc([C@@H]2c3cc4c(cc3[C@@H](NC(=S)NC(=O)c3cccc(Cl)c3)[C@H]3COC(=O)[C@H]23)OCO4)cc(OC)c1O`: the IC50 with A549 came out at 17.9 µM; in the assay on HCT-116 [1] it was 6.8 µM; in the assay with HepG2, 7.6 µM.

Regarding `COc1cc([C@@H]2c3cc4c(cc3[C@@H](NC(=S)NC(=O)c3cccc5ccccc35)[C@H]3COC(=O)[C@H]23)OCO4)cc(OC)c1O`, the inhibition result in [2] is “Active”. The IC50 in the assay with A549 was found to be 6 µM; in the assay on HCT-116 [1], 2.2 µM; in the assay with HepG2, 18.7 µM.

On to `COc1cc([C@@H]2c3cc4c(cc3[C@@H](NC(=S)NC(=O)c3ccccc3)[C@H]3COC(=O)[C@H]23)OCO4)cc(OC)c1O`, for which the Activity in the assay on HCT-116 [3] turned out to be 5.09%; in the assay on HCT-116 [4], 0%; in the assay on HCT-116 [5], 0%; in the assay on HCT-116 [6], 1.8%; with HCT-116 [7], 3.55%; in the assay with HCT-116 [8], 0%. In addition, the Activity is recorded as 48.6% in the assay on HCT-116 [9]; 4.23% with HCT-116 [10]; 42.66% in the assay with HCT-116 [11]; 95.77% in the assay with HCT-116 [12]; 0% in the assay with HCT-116 [13]; 96.45% in the assay on HCT-116 [14]. In addition, the Activity in the assay with HCT-116 [15] was 8.74%; with HCT-116 [16], 0%; in the assay on HCT-116 [17], 0%; in the assay with HCT-116 [18] it was 93.11%. Besides, in [2], the inhibition entry was “Active”. The IC50 came to 9.8 µM in the assay with A549, 6.3 µM in the assay on HCT-116 [1] and 6.1 µM with HepG2.

With `COc1cc([C@@H]2c3cc4c(cc3[C@@H](NC(=S)NC(=O)c3ccccc3Br)[C@H]3COC(=O)[C@H]23)OCO4)cc(OC)c1O`, the concentration for half-maximal inhibition (IC50) in the assay with A549 is 11.4 µM; in the assay on HCT-116 [1] it was 6.2 µM; in the assay with HepG2 it was 5.1 µM.

On to `COc1cc([C@@H]2c3cc4c(cc3[C@@H](NC(=S)NC(=O)c3ccccc3Cl)[C@H]3COC(=O)[C@H]23)OCO4)cc(OC)c1O`, for which the half-maximal inhibitory concentration (IC50) worked out at 10.3 µM with A549, 7.7 µM in the assay with HCT-116 [1] and 7.7 µM in the assay with HepG2.

For the compound `COc1cc([C@@H]2c3cc4c(cc3[C@@H](NC(=S)NC(=O)c3ccc(C)cc3)[C@H]3COC(=O)[C@H]23)OCO4)cc(OC)c1O`, the results for the IC50 in the assay with A549, with HCT-116 [1] and with HepG2 were 11.3 µM, 6.8 µM and 3 µM, respectively.

On to `COc1cc([C@@H]2c3cc4c(cc3[C@@H](O[C@@H]3O[C@@H]5CO[C@@H](C)O[C@H]5[C@H](O)[C@H]3O)[C@H]3COC(=O)[C@H]23)OCO4)cc(OC)c1O` [ETOPOSIDE], for which the IC50 with A549 was determined as 21.4 µM; with HCT-116 [1] it was 13.5 µM; in the assay with HepG2, 4.9 µM.

In the case of `COc1cc([C@@H]2c3cc4c(cc3[C@@H](NC(=S)NC(=O)c3cccc(C)c3)[C@H]3COC(=O)[C@H]23)OCO4)cc(OC)c1O`, the half-inhibitory concentration (IC50) in the assay with A549 stood at 13.3 µM; in the assay with HCT-116 [1], 5.5 µM; in the assay with HepG2, 4.6 µM.

For `COc1cc([C@@H]2c3cc4c(cc3[C@@H](N)[C@H]3COC(=O)[C@H]23)OCO4)cc(OC)c1O`, the IC50 in the assay with A549 is 5.2 µM; in the assay on HCT-116 [1], 2.1 µM; in the assay on HepG2, 1.5 µM.

On to `COc1cc([C@@H]2c3cc4c(cc3[C@@H](NC(=S)NC(=O)c3ccccc3I)[C@H]3COC(=O)[C@H]23)OCO4)cc(OC)c1O`, for which the inhibition result in assay [2] was “Active”. Also, the values for the IC50 with A549, with HCT-116 [1] and with HepG2 were 15.1 µM, 6.7 µM and 6.7 µM, respectively.

In general, IC50 refers to the concentration that gives 50% inhibition.

The values are drawn from ChEMBL document CHEMBL1687881, “Synthesis and evaluation of aroylthiourea derivatives of 4-β-amino-4'-O-demethyl-4-desoxypodophyllotoxin as novel topoisomerase II inhibitors” (Eur J Med Chem, 2011).
